Laboratory results from ChEMBL document CHEMBL1141109, “Synthesis of an estrogen receptor beta-selective radioligand: 5-[18F]fluoro-(2R,3S)-2,3-bis(4-hydroxyphenyl)pentanenitrile and comparison of in vivo distribution with 16alpha-[18F]fluoro-17beta-estradiol” (J Med Chem, 2005).
Values belong to the compound of their own block, whether it stands above or below them.

Legend:
[1] = Biodistribution of [18F]FEDPN in beta estrogen receptor knock out mouse spleen after 2 h; (n=3); format: ADME, organism-based; details: in vivo
How it was run: (§1)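 αERKO and βERKO mice, staged by daily vaginal smears and kept on estrogen-free chow, were studied in a nonestrous stage. Each mouse received 11 μCi of tracer in 130 μL of 10% ethanol/saline. Mice were killed at 30 min, 1 h or 2 h (n = 3 each). Organs were removed, blotted, weighed and gamma-counted against an injectate standard. Uptake is given as %ID/g ± SD.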

[2] = Biodistribution of [18F]FEDPN in beta estrogen receptor knock out mouse muscle after 30 min; (n=3); format: ADME, organism-based, Muscle tissue; details: in vivo, 0.5 h; how it was run: as §1
[3] = Biodistribution of [18F]-FEDPN in rat thymus after 1 hr when given in tail vein; (n=5); format: ADME, organism-based; details: in vivo, iv
How it was run: (§2)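 Immature female Sprague–Dawley rats (<25 days old) anesthetized with isoflurane/O2. Given 20 µCi tracer by tail vein in 150 µL of 20% ethanol/saline. […] Killed at 30 min, 1 h or 2 h. Blood and organs blotted, weighed and gamma-counted against a standard dilution of the injectate. Reported as %ID/g ± SD, n=5.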

[4] = Biodistribution of [18F]FEDPN in beta estrogen receptor knock out mouse brain after 30 min; (n=3); format: ADME, organism-based; details: in vivo, 0.5 h; how it was run: as §1
[5] = Biodistribution of [18F]FEDPN in rat uterus after 30 min when given in tail vein; (n=5); format: ADME, organism-based; details: in vivo, iv, 0.5 h
How it was run: (§3)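 Immature female Sprague–Dawley rats (<25 days old) under isoflurane/O2 got 20 µCi tracer in 150 µL 20% ethanol/saline by tail vein. […] Rats were killed at 30 min, 1 h or 2 h. Organs were blotted, weighed and gamma-counted against an injectate standard. Data are %ID/g ± SD, five rats per point.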

[6] = Biodistribution of [18F]-FEDPN in rat fat after 1 h when given in tail vein; (n=5); format: ADME, organism-based, Adipose tissue; details: in vivo, iv; how it was run: as §2
[7] = Biodistribution of [18F]FEDPN in rat spleen after 1 h when given in tail vein; (n=5); format: ADME, organism-based; details: in vivo, iv; how it was run: as §3
[8] = Biodistribution of [18F]-FEDPN in beta estrogen receptor knock out mouse thymus after 30 min; (n=3); format: ADME, organism-based; details: in vivo, 0.5 h
How it was run: (§4)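 ERKO female mice (αERKO or βERKO), rested 48 h after shipping, placed on estrogen-free chow, and staged by daily vaginal smears. Injected in a nonestrous stage with 11 µCi [18F]FEDPN in 130 µL of 10% ethanol/saline. Killed at 30 min, 1 h or 2 h. Organs counted and reported as %ID/g ± SD, three animals per point.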

[9] = Biodistribution of [18F]-FEDPN in alpha estrogen receptor knock out mouse brain after 2 h; (n=3); format: ADME, organism-based; details: in vivo; how it was run: as §4
[10] = Biodistribution of [18F]FEDPN in beta estrogen receptor knock out mouse ovaries after 2 h; (n=3); format: ADME, organism-based, Female gonad; details: in vivo; how it was run: as §1
[11] = Biodistribution of [18F]FEDPN in rat bone after 1 h when given in tail vein; (n=5); format: ADME, organism-based, Bone element; details: in vivo, iv; how it was run: as §3
[12] = Biodistribution of [18F]FEDPN in alpha estrogen receptor knock out mouse spleen after 30 min; (n=3); format: ADME, organism-based; details: in vivo, 0.5 h; how it was run: as §1
[13] = Biodistribution of [18F]FEDPN in alpha estrogen receptor knock out mouse brain after 1 h; (n=3); format: ADME, organism-based; details: in vivo; how it was run: as §4
[14] = Biodistribution of [18F]-FEDPN in alpha estrogen receptor knock out mouse uterus after 1 h; (n=3); format: ADME, organism-based; details: in vivo; how it was run: as §4
[15] = Biodistribution of [18F]-FEDPN in rat uterus after 1 hr when given in tail vein; (n=5); format: ADME, organism-based; details: in vivo, iv; how it was run: as §2
[16] = Biodistribution of [18F]-FEDPN in rat bone after 2 h when given in tail vein; (n=5); format: ADME, organism-based, Bone element; details: in vivo, iv; how it was run: as §2
[17] = Biodistribution of [18F]FEDPN in rat muscle after 1 h when given in tail vein; (n=5); format: ADME, organism-based, Muscle tissue; details: in vivo, iv; how it was run: as §3
[18] = Biodistribution of [18F]FEDPN in beta estrogen receptor knock out mouse lung after 30 min; (n=3); format: ADME, organism-based; details: in vivo, 0.5 h; how it was run: as §1
[19] = Biodistribution of [18F]FEDPN in alpha estrogen receptor knock out mouse kidney after 30 min; (n=3); format: ADME, organism-based; details: in vivo, 0.5 h; how it was run: as §4
[20] = Biodistribution of [18F]FEDPN in alpha estrogen receptor knock out mouse bone after 30 min; (n=3); format: ADME, organism-based, Bone element; details: in vivo, 0.5 h; how it was run: as §4
[21] = Biodistribution of [18F]-FEDPN in rat ovaries after 1 hr when given in tail vein; (n=5); format: ADME, organism-based, Female gonad; details: in vivo, iv; how it was run: as §2
[22] = Biodistribution of [18F]FEDPN in rat liver after 1 h block when given in tail vein; (n=5); format: ADME, organism-based; details: in vivo, iv; how it was run: as §3
[23] = Biodistribution of [18F]FEDPN in alpha estrogen receptor knock out mouse brain after 30 min; (n=3); format: ADME, organism-based; details: in vivo, 0.5 h; how it was run: as §4
[24] = Biodistribution of [18F]-FEDPN in rat fat after 2 hr when given in tail vein; (n=5); format: ADME, organism-based, Adipose tissue; details: in vivo, iv; how it was run: as §2
[25] = Biodistribution of [18F]FES in alpha estrogen receptor knock out mouse heart after 1 h; (n=3); format: ADME, organism-based; details: in vivo
How it was run: (§5)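 Female αERKO mice rested 48 h after shipping and fed estrogen-free chow. Estrous stage was checked by daily vaginal smears, and mice were used in diestrus. Each received 13 µCi [18F]FES in 100 µL 10% ethanol/saline. Animals were sacrificed at 30 min, 1 h or 2 h (n = 3 each). Tissue uptake is reported as %ID/g ± SD.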

[26] = Biodistribution of [18F]FES in beta estrogen receptor knock out mouse fat after 30 min; (n=3); format: ADME, organism-based, Adipose tissue; details: in vivo, 0.5 h
[27] = Biodistribution of [18F]-FES in alpha estrogen receptor knock out mouse thymus after 30 min; (n=3); format: ADME, organism-based; details: in vivo, 0.5 h; how it was run: as §5
[28] = Biodistribution of [18F]FES in alpha estrogen receptor knock out mouse fat after 1 h; (n=3); format: ADME, organism-based, Adipose tissue; details: in vivo; how it was run: as §5
[29] = Biodistribution of [18F]-FES in beta estrogen receptor knock out mouse bone after 30 min(n=2); mice in nonestrus stage; format: ADME, organism-based, Bone element; details: in vivo, 0.5 h
How it was run: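 Female βERKO mice on estrogen-free chow were staged by vaginal smear and used in a nonestrus (diestrus) stage. Each received 13 µCi [18F]FES in 100 µL 10% ethanol/saline and was sacrificed at 30 min (n = 2). Uptake is given as %ID/g ± SD.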

[30] = Biodistribution of [18F]FES in beta estrogen receptor knock out mouse muscle after 30 min(n=2); mice in nonestrus stage; format: ADME, organism-based, Muscle tissue; details: in vivo, 0.5 h
[31] = Biodistribution of [18F]FES in beta estrogen receptor knock out mouse ovaries after 1 h; (n=3); format: ADME, organism-based, Female gonad; details: in vivo
[32] = Biodistribution of [18F]FES in beta estrogen receptor knock out mouse bone after 1 h; (n=3); format: ADME, organism-based, Bone element; details: in vivo
[33] = Biodistribution of [18F]FES in beta estrogen receptor knock out mouse muscle after 30 min; (n=3); format: ADME, organism-based, Muscle tissue; details: in vivo, 0.5 h
[34] = Biodistribution of [18F]FES in alpha estrogen receptor knock out mouse ovaries after 2 h; (n=3); format: ADME, organism-based, Female gonad; details: in vivo
How it was run: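 Female αERKO mice were rested 48 h after shipping and fed estrogen-free chow. They were staged by daily vaginal smears and studied in diestrus. Each received 13 µCi [18F]FES in 100 µL 10% ethanol/saline and was sacrificed at 30 min, 1 h or 2 h (n = 3 per time). Tissue uptake is given as %ID/g ± SD.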

[35] = Biodistribution of [18F]FES in beta estrogen receptor knock out mouse lung after 1 h; (n=3); format: ADME, organism-based; details: in vivo
[36] = Biodistribution of [18F]FES in beta estrogen receptor knock out mouse lung after 30 min; (n=3); format: ADME, organism-based; details: in vivo, 0.5 h

Biodistribution [1]: 0.12 %ID/g
Biodistribution [2]: 1.45 %ID/g
Biodistribution [3]: 0.29 %ID/g
Biodistribution [4]: 0.93 %ID/g
Biodistribution [5]: 0.95 %ID/g
Biodistribution [6]: 0.37 %ID/g
Biodistribution [7]: 0.16 %ID/g
Biodistribution [8]: 1.2 %ID/g
Biodistribution [9]: 0.28 %ID/g
Biodistribution [10]: 0.17 %ID/g
Biodistribution [11]: 2.22 %ID/g
Biodistribution [12]: 0.99 %ID/g
Biodistribution [13]: 0.51 %ID/g
Biodistribution [14]: 0.37 %ID/g
Biodistribution [15]: 0.74 %ID/g
Biodistribution [16]: 1.88 %ID/g
Biodistribution [17]: 0.22 %ID/g
Biodistribution [18]: 5.38 %ID/g
Biodistribution [19]: 7.22 %ID/g
Biodistribution [20]: 3.47 %ID/g
Biodistribution [21]: 0.67 %ID/g
Biodistribution [22]: 0.76 %ID/g
Biodistribution [23]: 0.96 %ID/g
Biodistribution [24]: 0.1 %ID/g
Compound: N#C[C@H](c1ccc(O)cc1)[C@@H](CCF)c1ccc(O)cc1

Biodistribution [25]: 0.15 %ID/g
Biodistribution [26]: 2.01 %ID/g
Biodistribution [27]: 0.68 %ID/g
Biodistribution [28]: 0.14 %ID/g
Biodistribution [29]: 1.26 %ID/g
Biodistribution [30]: 1.89 %ID/g
Biodistribution [31]: 5.61 %ID/g
Biodistribution [32]: 1.08 %ID/g
Biodistribution [33]: 1.7 %ID/g
Biodistribution [34]: 0.18 %ID/g
Biodistribution [35]: 1.48 %ID/g
Biodistribution [36]: 3.74 %ID/g
Compound: C[C@]12CC[C@@H]3c4ccc(O)cc4CC[C@H]3[C@@H]1C[C@@H](F)[C@@H]2O [FLUOROESTRADIOL]
